ChEMBL document CHEMBL2434934, “Multicomponent synthesis and anticonvulsant activity of monocyclic 2,6-diketopiperazine derivatives” (Med Chem Res, 2013)
The source made the active and inactive calls. The rule behind the calls is not given here.

Assays:
Mus musculus [1] = assay: Anticonvulsant activity in albino mouse assessed as protection against maximal electroshock-induced seizures at 30 mg/kg, ip after 2 hrs; type: functional, organism-based; design: dose 30 mg/kg
Procedure, shortened: (§1)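 A 0.2 s electrical stimulus of 50 mA was applied to mice through corneal electrodes primed with an electrolyte solution containing an anesthetic. This followed ip dosing at 30, 100 or 300 mg/kg, with testing at two or more time points. Protection meant abolition of the hindlimb tonic extensor component, scored as number protected/number tested.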

Mus musculus [2] = assay: Neurotoxicity in albino mouse at 300 mg/kg, ip after 2 hrs by rotarod test; type: toxicity, organism-based; design: dose 300 mg/kg, route intraperitoneal; conditions: in vivo
Procedure, shortened: (§2)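 Mice received the compound ip and were tested at intervals of 0.25 to 4 h after dosing. Neurological impairment was scored as inability to keep equilibrium on a rod rotating at 6 rpm for a given time. The footnotes also record inability to grasp the rod and loss of righting reflex. Results were expressed as number toxic/number tested.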

Mus musculus [3] = assay: Neurotoxicity in albino mouse at 100 mg/kg, ip after 2 hrs by rotarod test; type: toxicity, organism-based; design: dose 100 mg/kg, route intraperitoneal; conditions: in vivo; procedure, shortened: as §2
Mus musculus [4] = assay: Neurotoxicity in albino mouse at 30 mg/kg, ip after 2 hrs by rotarod test; type: toxicity, organism-based; design: dose 30 mg/kg, route intraperitoneal; conditions: in vivo; procedure, shortened: as §2
Mus musculus [5] = assay: Anticonvulsant activity in albino mouse assessed as protection against maximal electroshock-induced seizures at 100 mg/kg, ip after 2 hrs; type: functional, organism-based; design: dose 100 mg/kg; procedure, shortened: as §1
Mus musculus [6] = assay: Anticonvulsant activity in albino mouse assessed as protection against maximal electroshock-induced seizures at 300 mg/kg, ip after 4 hrs; type: functional, organism-based; design: dose 300 mg/kg; procedure, shortened: as §1
Mus musculus [7] = assay: Neurotoxicity in albino mouse at 100 mg/kg, ip after 0.5 to 4 hrs by rotarod test; type: toxicity, organism-based; design: dose 100 mg/kg, route intraperitoneal; conditions: in vivo; procedure, shortened: as §2
Mus musculus [8] = assay: Neurotoxicity in albino mouse at 30 mg/kg, ip after 0.5 to 4 hrs by rotarod test; type: toxicity, organism-based; design: dose 30 mg/kg, route intraperitoneal; conditions: in vivo; procedure, shortened: as §2
Mus musculus [9] = assay: Neurotoxicity in albino mouse assessed as loss of righting reflex at 300 mg/kg, ip after 0.5 hrs by rotarod test; type: toxicity, organism-based; design: dose 300 mg/kg, route intraperitoneal; conditions: in vivo; procedure, shortened: as §2
Mus musculus [10] = assay: Neurotoxicity in albino mouse at 100 mg/kg, ip after 0.25 to 4 hrs by rotarod test; type: toxicity, organism-based; design: dose 100 mg/kg, route intraperitoneal; conditions: in vivo; procedure, shortened: as §2
Mus musculus [11] = assay: Anticonvulsant activity in albino mouse assessed as protection against subcutaneous metrazole-induced seizures at 300 mg/kg, ip after 0.5 to 4 hrs; type: functional, organism-based; design: dose 300 mg/kg
Procedure, shortened: (§3)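 Mice were dosed ip at 30, 100 or 300 mg/kg and tested at two or more time points. Protection meant absence of clonic seizures lasting at least 5 s, scored as number protected/number tested.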

Mus musculus [12] = assay: Anticonvulsant activity in albino mouse assessed as protection against maximal electroshock-induced seizures at 300 mg/kg, ip after 0.5 hrs; type: functional, organism-based; design: dose 300 mg/kg; procedure, shortened: as §1
Mus musculus [13] = assay: Anticonvulsant activity in albino mouse assessed as protection against 6 Hz psychomotor seizure at 100 mg/kg, ip after 0.25 to 0.5 hrs; type: functional, organism-based; design: dose 100 mg/kg
Procedure, shortened: (§4)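 Mice given 100 mg/kg ip and tested at intervals between 0.25 and 4 h. A constant-current device delivered corneal stimulation at 32 mA as 0.2 ms monopolar rectangular pulses at 6 Hz for 3 s. Mice were restrained during stimulation, then released into an observation cage. The readout was protection against the psychomotor seizure (stunned posture, forelimb clonus, Straub tail), scored as number protected/number tested.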

Mus musculus [14] = assay: Anticonvulsant activity in albino mouse assessed as protection against maximal electroshock-induced seizures at 30 mg/kg, ip after 0.5 to 4 hrs; type: functional, organism-based; design: dose 30 mg/kg; procedure, shortened: as §1
Mus musculus [15] = assay: Neurotoxicity in albino mouse at 300 mg/kg, ip after 4 hrs by rotarod test; type: toxicity, organism-based; design: dose 300 mg/kg, route intraperitoneal; conditions: in vivo; procedure, shortened: as §2
Mus musculus [16] = assay: Anticonvulsant activity in albino mouse assessed as protection against 6 Hz psychomotor seizure at 100 mg/kg, ip after 1 to 4 hrs; type: functional, organism-based; design: dose 100 mg/kg; procedure, shortened: as §4
Mus musculus [17] = assay: Anticonvulsant activity in albino mouse assessed as protection against subcutaneous metrazole-induced seizures at 100 mg/kg, ip after 0.5 to 4 hrs; type: functional, organism-based; design: dose 100 mg/kg; procedure, shortened: as §3
Mus musculus [18] = assay: Anticonvulsant activity in albino mouse assessed as protection against subcutaneous metrazole-induced seizures at 30 mg/kg, ip after 0.5 to 4 hrs; type: functional, organism-based; design: dose 30 mg/kg; procedure, shortened: as §3
Mus musculus [19] = assay: Neurotoxicity in albino mouse at 300 mg/kg, ip after 0.5 hrs by rotarod test; type: toxicity, organism-based; design: dose 300 mg/kg, route intraperitoneal; conditions: in vivo; procedure, shortened: as §2
Mus musculus [20] = assay: Anticonvulsant activity in albino mouse assessed as protection against maximal electroshock-induced seizures at 100 mg/kg, ip after 0.5 to 4 hrs; type: functional, organism-based; design: dose 100 mg/kg; procedure, shortened: as §1
Mus musculus [21] = assay: Anticonvulsant activity in albino mouse assessed as protection against maximal electroshock-induced seizures at 300 mg/kg, ip after 2 hrs; type: functional, organism-based; design: dose 300 mg/kg; procedure, shortened: as §1
Mus musculus [22] = assay: Neurotoxicity in albino mouse at 100 mg/kg, ip after 0.5 to 2 hrs by rotarod test; type: toxicity, organism-based; design: dose 100 mg/kg, route intraperitoneal; conditions: in vivo; procedure, shortened: as §2
Mus musculus [23] = assay: Anticonvulsant activity in albino mouse assessed as protection against 6 Hz psychomotor seizure at 100 mg/kg, ip after 0.5 to 2 hrs; type: functional, organism-based; design: dose 100 mg/kg; procedure, shortened: as §4

Row | SMILES | Activity (Mus musculus [1]) | Activity (Mus musculus [2]) | Activity (Mus musculus [4]) | Activity (Mus musculus [6]) | Activity (Mus musculus [7]) | Activity (Mus musculus [8]) | Activity (Mus musculus [11]) | Activity (Mus musculus [12]) | Activity (Mus musculus [14]) | Activity (Mus musculus [15]) | Activity (Mus musculus [17]) | Activity (Mus musculus [18]) | Activity (Mus musculus [20]) | further results
1 | O=C1CN(Cc2ccccc2)C(c2ccccc2)C(=O)N1 (racemic) | inactive | Non-toxic | Non-toxic | – | – | – | – | – | – | – | – | – | – | Activity (Mus musculus [3]): Non-toxic; Activity (Mus musculus [5]): inactive
2 | CC(C)[C@@H]1N[C@@H](c2ccccc2)C(=O)NC1=O | – | – | – | inactive | Non-toxic | Non-toxic | inactive | Active | inactive | Non-toxic | inactive | inactive | – | Activity (Mus musculus [9]): Toxic; Activity (Mus musculus [10]): Non-toxic; Activity (Mus musculus [13]): Active; Activity (Mus musculus [16]): inactive
3 | O=C1CN(c2ccccc2)C(c2ccccc2)C(=O)N1 (racemic) | – | – | – | inactive | Non-toxic | Non-toxic | inactive | inactive | inactive | Non-toxic | inactive | inactive | inactive | Activity (Mus musculus [19]): Non-toxic
4 | O=C1NC(=O)[C@H](c2ccccc2)N[C@H]1Cc1ccccc1 | – | – | – | inactive | Non-toxic | Non-toxic | inactive | Active | inactive | Non-toxic | inactive | inactive | inactive | Activity (Mus musculus [19]): Non-toxic
5 | CC(C)[C@@H]1N[C@H](c2ccccc2)C(=O)NC1=O | – | – | – | inactive | Non-toxic | Non-toxic | inactive | Active | inactive | Non-toxic | inactive | inactive | inactive | –
6 | CC(C)C[C@@H]1N[C@@H](c2ccccc2)C(=O)NC1=O | – | – | – | inactive | Non-toxic | Non-toxic | inactive | Active | inactive | Non-toxic | inactive | inactive | inactive | –
7 | CC[C@H](C)[C@@H]1N[C@@H](c2ccccc2)C(=O)NC1=O | – | – | – | inactive | Non-toxic | Non-toxic | inactive | inactive | inactive | Non-toxic | inactive | inactive | inactive | –
8 | O=C1NC(=O)[C@@H](c2ccccc2)N[C@H]1c1ccccc1 | inactive | Non-toxic | Non-toxic | – | – | – | – | – | – | – | – | – | – | Activity (Mus musculus [3]): Non-toxic; Activity (Mus musculus [21]): inactive; Activity (Mus musculus [5]): inactive
9 | O=C1NC(=O)[C@H](c2ccccc2)N[C@H]1c1ccccc1 | inactive | Toxic | Non-toxic | – | – | – | – | – | – | – | – | – | – | Activity (Mus musculus [22]): Non-toxic; Activity (Mus musculus [23]): inactive; Activity (Mus musculus [21]): Active
